Assay results taken from ChEMBL document CHEMBL4513216, “Probing the Open Global Health Chemical Diversity Library for Multistage-Active Starting Points for Next-Generation Antimalarials” (ACS Infect Dis, 2020).

Assay: Toxicity liver stage against HepG2, at 10uM
Assay type: cell-based
Parameters: test concentration 10 uM, cell line HepG2-A16-CD81EGFP
Settings: human, HepG2-A16-CD81EGFP cells; read-out: INHIBITION
In short: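 Uninfected HepG2-A16-CD81EGFP cells, 3 × 10^3 per well, 1536-well, plated on prespotted compound at 10 μM final, parasite-free screening media added to match infected plates; puromycin 10 μM positive, DMSO 0.5% negative; run in parallel with 48 h PbLuc assay at 37 °C, 5% CO2; viability by CellTiter-Glo luminescence, normalized to controls.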

Compound | cytotoxicity at 10 µM [%]
COCCn1cnc2ccc(NC(=O)c3c(C)noc3C)cc2c1=O | 4.13
Cc1noc(C2CCN(C(=O)C3CCCO3)CC2)n1 (configuration not stated) | 3.95
CC(C)(C)c1nc(CN(Cc2ccccc2F)C2CCCCC2)no1 | -2.65
COc1ccc(C(C)NCc2scnc2C)cc1Cn1cccn1 (configuration not stated) | -3.53
Cc1nc(Cn2cncc(Br)c2=O)no1 | -12.2
Oc1cccc(CNCC2CCCO2)c1 (configuration not stated) | -1.37
CCN(C)Cc1cccc(CNC(=O)CSCc2ccncc2)c1 | 4.31
CCc1nnc2n1CCN(c1nc3ccccc3o1)C2 | 2.11
O=c1n(CCNCc2ccc(-c3ccccc3)cc2)nc2ccccn12 | 0.932
Cc1cnn(CCNCc2c(C(C)C)nn(C)c2Cl)c1 | -14
O=C(Cn1cc(C2CC2)nn1)N(Cc1cccs1)CC1CCCO1 (configuration not stated) | -4.58
CCC(NCCn1cc(C)cn1)C(=O)Nc1cc(C)on1 (configuration not stated) | 4.52
O=C(c1cccnc1)N1CCSCC1 | -15.1
O=c1oc(-c2cccs2)nn1CC(O)c1ccccc1F (configuration not stated) | -14.7
CC(C)c1ccc(C2(C(=O)NCCS(N)(=O)=O)CCC2)cc1 | -2
CCc1csc(C2CCCN(C(=O)c3ccc4c(c3)OCO4)C2)n1 (configuration not stated) | 1.71
CC(C)c1ncncc1C(=O)NCCN1CCCCCC1 | 5.15
O=C(c1ccncc1)N(CCO)Cc1cc(Br)ccc1F | 10.2
COCc1cccc(NC(=O)NCc2ncc(C)c(OC)c2C)c1 | -1.21
CC(O)(CNC(=O)c1cccnc1-n1cccn1)c1cccs1 (configuration not stated) | 7.9
Cc1nc(CN2CCCN(Cc3nc4c(F)cccc4[nH]3)CC2)no1 | 0.601

Compound | cytotoxicity at 10 µM [%]
CN(C)c1ncccc1CNCc1ccc(N2CCOCC2)cc1 | 5.95
Cc1nnc(CN2CCCC2c2cccc(Br)c2)o1 (configuration not stated) | -3.51
Cc1cc2c(cc1NC(=O)NC(C)(C)C)OCO2 | -1.47
CC1CCN(CC(O)CNc2ccc(Cl)cn2)CC1 (configuration not stated) | 17.2
O=S(=O)(Nc1nccs1)c1cc(Cl)cc2c1OCC2 | -2.19
CCc1cc(CNC(=O)N2Cc3ccccc3N(C)CC2C)[nH]n1 (configuration not stated) | 16.3
Cc1cc(=O)n2nc(Oc3cccc(I)c3)sc2n1 | 3.63
CN1CCOC(C(=O)N2CCC3(CCCC3)CC2)C1 (configuration not stated) | -1.52
CCC(C#N)NC(=O)c1ccc(Oc2cccnc2)cc1 (configuration not stated) | -5.82
Cc1cnn(Cc2cc(F)ccc2F)c1NC(=O)NC1CC1 | 16.9
CC(CNC(=O)c1ccc(F)cc1Cl)N1CCCC1 (configuration not stated) | 14.4
CCc1nc(CN2CCCN(Cc3cnn(C)c3)CC2)no1 | -2
Cc1ncoc1C(=O)N1CC[C@@]2(C[C@H](NS(C)(=O)=O)CCO2)C1 | -73
CCS(=O)(=O)NC1CCc2c(ccc(=O)n2CC2CC2)C1 (configuration not stated) | -67.2
CC(C)NC(=O)C1CN(C(=O)NCc2ccccc2)CC12CCOCC2 (configuration not stated) | -84.6
CCOCC1CN(Cc2cnn(C)c2)Cc2cnn(C)c21 (configuration not stated) | -89.6
O=C(C1CCOCC1)N1CC[C@@H](N2CCOCC2)[C@@H]1Cc1ccccc1 | -77.2
Cc1noc(C)c1C(=O)N1C[C@@H]2CN(Cc3cccnc3)CCO[C@@H]2C1 | 5.75
CC(=O)N1CC[C@H]2OCC[C@@H](C(=O)NCc3ccco3)[C@H]2C1 | -81.5
CCNC(=O)Cc1ccc(-c2cccc3c2CCNC3)cc1 | 13.6
CCc1nc(C)c(C2CC(=O)Nc3c2c(C(C)(C)C)nn3C)[nH]1 (configuration not stated) | 2.63

Compound | cytotoxicity at 10 µM [%]
COCC[C@]1(O)CCN(Cc2nc(C(C)C)cs2)C[C@H]1C | -6.26
CC(C)(C)c1cc(CN2CCOCC(O)C2)n[nH]1 (configuration not stated) | -3.89
CCNc1ncc(C(=O)NCc2csc(C)n2)cn1 | 12.5
Cc1ccc(NC2CCCN(CCCc3ccccc3)C2)nn1 (configuration not stated) | -2.81
Cc1ccc2nc(C(=O)N3CC(n4nc(C)cc4C)C3)cn2c1 | 5.53
Cc1ccc(-c2nnc(CN3CC[C@H](CO)[C@@H](O)C3)o2)n1C | -4.39
COCCN(C)C[C@H]1C[C@@H](CO)CN(C(=O)c2ccn(C)c(=O)c2)C1 | 2.14
CCC1CN(Cc2nc(C(C)C)no2)CCC(=O)N1Cc1ccccc1 (configuration not stated) | 5.08
Nc1cc(-c2cc(O)cc(C(=O)O)c2)c2cc[nH]c2n1 | 6.77
Cc1cc2[nH]c(CN3CCOC(c4ccc(Cl)cc4)C3)cc(=O)n2n1 (configuration not stated) | 1.91
Cc1ccc(OC2CCN(C(=O)Cc3c(C)[nH]c(=O)[nH]c3=O)CC2)cc1 | 6.45
Cn1cc(CN2CCC(CCC(=O)NC3CC3)CC2)cn1 | 9.27
CCc1oc(C(=O)N(C)Cc2nonc2C)cc1CN(CC)CC | -10.3
COCCn1ccnc1C1CCCN(C(=O)c2ccncc2F)C1 (configuration not stated) | 0.0773
Cc1ccc2nc(N3CCN(CC(=O)NC(C)C)CC3)cc(C)c2c1 | -14.7
CCN(Cc1cccc(C(=O)Nc2cn(C)nn2)c1)[C@H]1COC[C@@H]1O | -2.77
CN(C)CCCn1ccnc1C1CCCN(c2cc(N)ncn2)C1 (configuration not stated) | -2.1
O=C(c1ccc[nH]1)N1CCC2(CC1)C(=O)Nc1ccccc12 | 2.09
CC(C)n1ccnc1C1CCN(C(=O)c2ccccc2)CC1 | -10.9
Fc1ccc(CN2CCC(c3n[nH]c4nccnc34)CC2)cc1F | -11.8
COc1ccc(S(=O)(=O)NC(=O)COc2ccc3c(c2)CCC3)cc1 | -6.72

Compound | cytotoxicity at 10 µM [%]
CCc1nccn1C1CCCN(C(=O)c2ccc3[nH]c(=O)[nH]c3c2)C1 (configuration not stated) | -3.71
Cc1csc(N2CCCN(C(=O)C(C)n3ccnc3)CC2)n1 (configuration not stated) | -9.46
Cc1ccc(N(C)C2CCN(C(=O)CCc3ccco3)CC2)nn1 | -7
O=C(NCC1CCOC1)c1ccc(OCC(F)(F)F)nc1 (configuration not stated) | -5.64
CN(CC1COc2ccccc2O1)C(=O)NCCCn1cncn1 (configuration not stated) | -0.884
Cc1nn(C)c(N2CCOCC2)c1CNC1CCc2ccccc2C1 (configuration not stated) | -11.4
COc1ccc(NC(=O)c2ccc(-n3ncc(C#N)c3N)cc2)cn1 | -5.77
Cc1nc(Cc2ccc(F)cc2)cc(C2COCCN2)n1 (configuration not stated) | 3.44
COc1ccc(CC(=O)N2C[C@@H]3COC[C@]3(CN(C)C)C2)cc1 | -3.01
CNC(=O)CN1CCOCC12CCN(C(=O)c1ccccc1)CC2 | -82.2
CO[C@@H]1CCN(Cc2c(C)noc2C)[C@@H]2CN(Cc3ccco3)C[C@@H]21 | 8.64
O=C(c1ccccn1)N1CCCC2(CCN(c3ccsc3)C2=O)C1 (configuration not stated) | -136
COCC1CN(C(=O)Cc2cccc(F)c2)Cc2ccnn2C1 (configuration not stated) | -73
CCC1=N[C@@]2(CC[C@@H]3CN(Cc4ccc(Cl)cc4)C[C@@H]32)C(=O)N1 | 3.6
c1cnc2c(c1)cc([C@H]1CCCO1)n2CCN1CCCCC1 | 4.99
Cn1cc(CN2CCC[C@]3(C[C@@H](Oc4ncccc4F)CO3)C2)cn1 | 9.66
COc1c(CNC2CCc3cc(F)ccc32)c(C)nn1C (configuration not stated) | -8.11
CC(C)N1CCOCC2(CCCN(C(=O)CCc3cccnc3)C2)C1 (configuration not stated) | 2.66
CN1C(=O)[C@@H]2CC[C@H]1CN(C(=O)c1csc(Cc3ccccc3)n1)C2 | 3.75
